In brackets after ≈: the same amount, converted by molar mass. Numbered stars: 1 amine (or outer) side, 2 acyl side, 3 side chain; on linkers, the order of the positions; unused ones are H or OH. Square brackets hold non-standard residues; d marks the D form. Side chains are listed from the residue outwards. Peptide text beside a SMILES is read from it. * marks the point of attachment. dPhe(4-NHCONH2) = NC(=O)Nc1ccc(C[C@@H](N)C(=O)O)cc1; Dihydroorotyl(S) = O=C1C[C@@H](C(=O)*)NC(=O)N1; dPhe(4-NH2) = Nc1ccc(C[C@@H](N)C(=O)O)cc1; dPhe(4-Cl) = N[C@H](Cc1ccc(Cl)cc1)C(=O)O; Phe(4-NH2) = Nc1ccc(C[C@H](N)C(=O)O)cc1; d2Nal = N[C@H](Cc1ccc2ccccc2c1)C(=O)O; Lys(iPr) = CC(C)NCCCC[C@H](N)C(=O)O; NHCH2CH2OCH2CH2OEt = CCOCCOCCN*; d3Pal = N[C@H](Cc1cccnc1)C(=O)O; Methoxycarbamoyl = CONC(=O)*; PEG3 = NCCOCCOCCOCCC(=O)O; CO = O=C([*:1])[*:2]; Butyryl = CCCC(=O)*
Experiments:
[1] = target: T1, Gonadotropin-releasing hormone receptor (Homo sapiens, UniProt P30968); experiment: Antagonist activity at human GnRH receptor expressed in HEK293 cells as inhibition of GnRH-induced LH secretion by reporter gene assay; assay type: functional, cell-based
T1 sequence (P30968 whole entry): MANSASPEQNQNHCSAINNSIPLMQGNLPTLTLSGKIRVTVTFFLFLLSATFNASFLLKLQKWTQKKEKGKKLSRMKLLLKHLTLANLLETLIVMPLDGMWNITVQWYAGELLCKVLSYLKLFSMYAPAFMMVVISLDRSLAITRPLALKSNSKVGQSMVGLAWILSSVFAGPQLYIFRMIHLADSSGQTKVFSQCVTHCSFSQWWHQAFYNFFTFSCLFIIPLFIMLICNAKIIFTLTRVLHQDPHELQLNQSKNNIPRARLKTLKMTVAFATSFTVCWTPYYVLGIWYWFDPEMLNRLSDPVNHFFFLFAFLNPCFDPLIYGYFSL
Procedure, shortened: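 HEK293 cells stably expressing cloned human GnRH receptor plus luciferase reporter under LH alpha subunit promoter; plated 5 × 10^4 cells/well, overnight 37 °C. Compounds in 1% DMSO, 11 half-log concentrations in duplicate, 10 min preincubation, then GnRH 1 nM final, ≥5 h at 37 °C; luminescence read. Percent of control fitted to IC50; geometric mean of ≥2 independent experiments.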

[2] = tested on: Mast cell (Rattus norvegicus); experiment: Histamine release in mast cells by ELISA

Row | Structure (SMILES) | IC50 [1] [nM] | EC50 [2] [µg/mL]
1 | CC(=O)N[C@H](Cc1ccc2ccccc2c1)C(=O)N[C@H](Cc1ccc(Cl)cc1)C(=O)N[C@H](CNC(=O)NO)C(=O)N[C@@H](CO)C(=O)N[C@@H](Cc1ccc(NC(=O)[C@@H]2CC(=O)NC(=O)N2)cc1)C(=O)N[C@H](Cc1ccc(NC(N)=O)cc1)C(=O)N[C@@H](CC(C)C)C(=O)N[C@@H](CCCCNC(C)C)C(=O)N1CCC[C@H]1C(=O)N[C@H](C)C(N)=O | 3.46 | –
2 | CCOCCOCCNC(=O)Nc1ccc(C[C@@H](NC(=O)[C@H](Cc2ccc(NC(=O)[C@@H]3CC(=O)NC(=O)N3)cc2)NC(=O)[C@H](CO)NC(=O)[C@@H](Cc2cccnc2)NC(=O)[C@@H](Cc2ccc(Cl)cc2)NC(=O)[C@@H](Cc2ccc3ccccc3c2)NC(=O)NCCOCCOCC)C(=O)N[C@@H](CC(C)C)C(=O)N[C@@H](CCCCNC(C)C)C(=O)N2CCC[C@H]2C(=O)N[C@H](C)C(N)=O)cc1 | 4.55 | –
3 | CC(=O)N[C@H](Cc1ccc2ccccc2c1)C(=O)N[C@H](Cc1ccc(Cl)cc1)C(=O)N[C@H](CCNC(=O)NO)C(=O)N[C@@H](CO)C(=O)N[C@@H](Cc1ccc(NC(=O)[C@@H]2CC(=O)NC(=O)N2)cc1)C(=O)N[C@H](Cc1ccc(NC(N)=O)cc1)C(=O)N[C@@H](CC(C)C)C(=O)N[C@@H](CCCCNC(C)C)C(=O)N1CCC[C@H]1C(=O)N[C@H](C)C(N)=O | 2.68 | –
4 | CCOCCOCCNC(=O)Nc1ccc(C[C@H](NC(=O)[C@H](CO)NC(=O)[C@@H](Cc2cccnc2)NC(=O)[C@@H](Cc2ccc(Cl)cc2)NC(=O)[C@@H](Cc2ccc3ccccc3c2)NC(C)=O)C(=O)N[C@H](Cc2ccc(NC(=O)NCCOCCOCC)cc2)C(=O)N[C@@H](CC(C)C)C(=O)N[C@@H](CCCCNC(C)C)C(=O)N2CCC[C@H]2C(=O)N[C@H](C)C(N)=O)cc1 | 2.04 | –
5 | CCCCCCCC(=O)N[C@H](Cc1ccc2ccccc2c1)C(=O)N[C@H](Cc1ccc(Cl)cc1)C(=O)N[C@H](Cc1cccnc1)C(=O)N[C@@H](CO)C(=O)N[C@@H](Cc1ccc(NC(=O)[C@@H]2CC(=O)NC(=O)N2)cc1)C(=O)N[C@H](Cc1ccc(NC(=O)NOC)cc1)C(=O)N[C@@H](CC(C)C)C(=O)N[C@@H](CCCCNC(C)C)C(=O)N1CCC[C@H]1C(=O)N[C@H](C)C(N)=O | 9.47 | –
6 | CCCCCCCC(=O)N[C@H](Cc1ccc2ccccc2c1)C(=O)N[C@H](Cc1ccc(Cl)cc1)C(=O)N[C@H](Cc1cccnc1)C(=O)N[C@@H](CO)C(=O)N[C@@H](Cc1ccc(NC(=O)NOC)cc1)C(=O)N[C@H](Cc1ccc(NC(N)=O)cc1)C(=O)N[C@@H](CC(C)C)C(=O)N[C@@H](CCCCNC(C)C)C(=O)N1CCC[C@H]1C(=O)N[C@H](C)C(N)=O | 4.17 | –
7 | CONC(=O)NCC[C@@H](NC(=O)[C@@H](Cc1ccc(Cl)cc1)NC(=O)[C@@H](Cc1ccc2ccccc2c1)NC(C)=O)C(=O)N[C@@H](CO)C(=O)N[C@@H](Cc1ccc(NC(=O)[C@@H]2CC(=O)NC(=O)N2)cc1)C(=O)N[C@H](Cc1ccc(NC(N)=O)cc1)C(=O)N[C@@H](CC(C)C)C(=O)N[C@@H](CCCCNC(C)C)C(=O)N1CCC[C@H]1C(=O)N[C@H](C)C(N)=O | 1.69 | –
8 | CCCCCCCC(=O)N[C@H](Cc1ccc2ccccc2c1)C(=O)N[C@H](Cc1ccc(Cl)cc1)C(=O)N[C@H](Cc1cccnc1)C(=O)N[C@@H](CO)C(=O)N[C@@H](Cc1ccc(NC(=O)NOC)cc1)C(=O)N[C@H](Cc1ccc(NC(=O)NOC)cc1)C(=O)N[C@@H](CC(C)C)C(=O)N[C@@H](CCCCNC(C)C)C(=O)N1CCC[C@H]1C(=O)N[C@H](C)C(N)=O | 4.99 | –
9 | CONC(=O)NCCOCCOCCOCCOCCOCCOCCC(=O)Nc1ccc(C[C@@H](NC(=O)[C@H](Cc2ccc(NC(=O)NOC)cc2)NC(=O)[C@H](CO)NC(=O)[C@@H](Cc2cccnc2)NC(=O)[C@@H](Cc2ccc(Cl)cc2)NC(=O)[C@@H](Cc2ccc3ccccc3c2)NC(C)=O)C(=O)N[C@@H](CC(C)C)C(=O)N[C@@H](CCCCNC(C)C)C(=O)N2CCC[C@H]2C(=O)N[C@H](C)C(N)=O)cc1 | 1.67 | –
10 | CCOCCOCCNC(=O)Nc1ccc(C[C@H](NC(=O)[C@H](CO)NC(=O)[C@@H](Cc2cccnc2)NC(=O)[C@@H](Cc2ccc(Cl)cc2)NC(=O)[C@@H](Cc2ccc3ccccc3c2)NC(=O)NCCOCCOCC)C(=O)N[C@H](Cc2ccc(NC(=O)NCCOCCOCC)cc2)C(=O)N[C@@H](CC(C)C)C(=O)N[C@@H](CCCCNC(C)C)C(=O)N2CCC[C@H]2C(=O)N[C@H](C)C(N)=O)cc1 | 2.55 | –
11 | CONC(=O)Nc1ccc(C[C@H](NC(=O)[C@H](CO)NC(=O)[C@@H](CCC(N)=O)NC(=O)[C@@H](Cc2ccc(Cl)cc2)NC(=O)[C@@H](Cc2ccc3ccccc3c2)NC(C)=O)C(=O)N[C@H](Cc2ccc(NC(=O)NOC)cc2)C(=O)N[C@@H](CC(C)C)C(=O)N[C@@H](CCCCNC(C)C)C(=O)N2CCC[C@H]2C(=O)N[C@H](C)C(N)=O)cc1 | 2.98 | –
12 | CONC(=O)NC[C@@H](NC(=O)[C@@H](Cc1ccc(Cl)cc1)NC(=O)[C@@H](Cc1ccc2ccccc2c1)NC(C)=O)C(=O)N[C@@H](CO)C(=O)N[C@@H](Cc1ccc(NC(=O)[C@@H]2CC(=O)NC(=O)N2)cc1)C(=O)N[C@H](Cc1ccc(NC(N)=O)cc1)C(=O)N[C@@H](CC(C)C)C(=O)N[C@@H](CCCCNC(C)C)C(=O)N1CCC[C@H]1C(=O)N[C@H](C)C(N)=O | 3.16 | –
13 | CCCC(=O)N[C@H](Cc1ccc2ccccc2c1)C(=O)N[C@H](Cc1ccc(Cl)cc1)C(=O)N[C@H](Cc1cccnc1)C(=O)N[C@@H](CO)C(=O)N[C@@H](Cc1ccc(NC(=O)[C@@H]2CC(=O)NC(=O)N2)cc1)C(=O)N[C@H](Cc1ccc(NC(=O)NOC)cc1)C(=O)N[C@@H](CC(C)C)C(=O)N[C@@H](CCCCNC(C)C)C(=O)N1CCC[C@H]1C(=O)N[C@H](C)C(N)=O | 2.13 | –

Now those with a lower IC50 [1], led by results:

Row | IC50 [1] [nM] | EC50 [2] [µg/mL] | Structure (SMILES)
14 | 1.53 | – | CONC(=O)Nc1ccc(C[C@H](NC(=O)[C@H](CO)NC(=O)[C@@H](Cc2cccnc2)NC(=O)[C@@H](Cc2ccc(Cl)cc2)NC(=O)[C@@H](Cc2ccc3ccccc3c2)NC(C)=O)C(=O)N[C@H](Cc2ccc(NC(=O)NOC)cc2)C(=O)N[C@@H](CC(C)C)C(=O)N[C@@H](CCCNC(=O)CNC(C)C)C(=O)N2CCC[C@H]2C(=O)N[C@H](C)C(N)=O)cc1
15 | 1.49 | – | CONC(=O)NCC[C@@H](NC(=O)[C@@H](Cc1ccc(Cl)cc1)NC(=O)[C@@H](Cc1ccc2ccccc2c1)NC(C)=O)C(=O)N[C@@H](CO)C(=O)N[C@@H](Cc1ccc(NC(=O)NOC)cc1)C(=O)N[C@H](Cc1ccc(NC(=O)NOC)cc1)C(=O)N[C@@H](CC(C)C)C(=O)N[C@@H](CCCCNC(C)C)C(=O)N1CCC[C@H]1C(=O)N[C@H](C)C(N)=O
16 | 1.46 | – | CCCC(=O)N[C@H](Cc1ccc2ccccc2c1)C(=O)N[C@H](Cc1ccc(Cl)cc1)C(=O)N[C@H](Cc1cccnc1)C(=O)N[C@@H](CO)C(=O)N[C@@H](Cc1ccc(NC(=O)NOC)cc1)C(=O)N[C@H](Cc1ccc(NC(N)=O)cc1)C(=O)N[C@@H](CC(C)C)C(=O)N[C@@H](CCCCNC(C)C)C(=O)N1CCC[C@H]1C(=O)N[C@H](C)C(N)=O
17 | 1.37 | – | CCCC(=O)N[C@H](Cc1ccc2ccccc2c1)C(=O)N[C@H](Cc1ccc(Cl)cc1)C(=O)N[C@H](Cc1cccnc1)C(=O)N[C@@H](CO)C(=O)N[C@@H](Cc1ccc(NC(=O)NOC)cc1)C(=O)N[C@H](Cc1ccc(NC(=O)NOC)cc1)C(=O)N[C@@H](CC(C)C)C(=O)N[C@@H](CCCCNC(C)C)C(=O)N1CCC[C@H]1C(=O)N[C@H](C)C(N)=O (Butyryl-[d2Nal][dPhe(4-Cl)][d3Pal]S[Phe(4-NH2)](Methoxycarbamoyl)[dPhe(4-NH2)](Methoxycarbamoyl)L[Lys(iPr)]P[dA]-NH2)
18 | 1.06 | – | CONC(=O)NCCOCCOCCOCCC(=O)Nc1ccc(C[C@H](NC(=O)[C@H](CO)NC(=O)[C@@H](Cc2cccnc2)NC(=O)[C@@H](Cc2ccc(Cl)cc2)NC(=O)[C@@H](Cc2ccc3ccccc3c2)NC(C)=O)C(=O)N[C@H](Cc2ccc(NC(N)=O)cc2)C(=O)N[C@@H](CC(C)C)C(=O)N[C@@H](CCCCNC(C)C)C(=O)N2CCC[C@H]2C(=O)N[C@H](C)C(N)=O)cc1 (Ac-[d2Nal][dPhe(4-Cl)][d3Pal]S[Phe(4-NH2)]([PEG3-Methoxycarbamoyl])[dPhe(4-NHCONH2)]L[Lys(iPr)]P[dA]-NH2)
19 | 0.88 | – | CCOCCOCCNC(=O)Nc1ccc(C[C@@H](NC(=O)[C@H](Cc2ccc(NC(=O)[C@@H]3CC(=O)NC(=O)N3)cc2)NC(=O)[C@H](CO)NC(=O)[C@@H](Cc2cccnc2)NC(=O)[C@@H](Cc2ccc(Cl)cc2)NC(=O)[C@@H](Cc2ccc3ccccc3c2)NC(C)=O)C(=O)N[C@@H](CC(C)C)C(=O)N[C@@H](CCCCNC(C)C)C(=O)N2CCC[C@H]2C(=O)N[C@H](C)C(N)=O)cc1 (Ac-[d2Nal][dPhe(4-Cl)][d3Pal]S[Phe(4-NH2)](Dihydroorotyl(S))[dPhe(4-NH2)]([CO-NHCH2CH2OCH2CH2OEt])L[Lys(iPr)]P[dA]-NH2)
20 | 0.86 | 118 (≈ 75.9 µM) | CC(=O)N[C@H](Cc1ccc2ccccc2c1)C(=O)N[C@H](Cc1ccc(Cl)cc1)C(=O)N[C@H](Cc1cccnc1)C(=O)N[C@@H](CO)C(=O)N[C@@H](Cc1ccc(NC(=O)NO)cc1)C(=O)N[C@H](Cc1ccc(NC(N)=O)cc1)C(=O)N[C@@H](CC(C)C)C(=O)N[C@@H](CCCCNC(C)C)C(=O)N1CCC[C@H]1C(=O)N[C@H](C)C(N)=O
21 | 0.8 | – | CC(=O)N[C@H](Cc1ccc2ccccc2c1)C(=O)N[C@H](Cc1ccc(Cl)cc1)C(=O)N[C@H](Cc1cccnc1)C(=O)N[C@@H](CO)C(=O)N[C@@H](Cc1ccc(NC(=O)[C@@H]2CC(=O)NC(=O)N2)cc1)C(=O)N[C@H](Cc1ccc(NC(=O)NO)cc1)C(=O)N[C@@H](CC(C)C)C(=O)N[C@@H](CCCCNC(C)C)C(=O)N1CCC[C@H]1C(=O)N[C@H](C)C(N)=O

Reference: ChEMBL document CHEMBL1148636, “Novel analogues of degarelix incorporating hydroxy-, methoxy-, and pegylated-urea moieties at positions 3, 5, 6 and the N-terminus. Part III” (J Med Chem, 2006)
